Test results as given in ChEMBL document CHEMBL1144020, “Development of prodrug 4-chloro-3-(5-methyl-3-{[4-(2-pyrrolidin-1-ylethoxy)phenyl]amino}-1,2,4-benzotriazin-7-yl)phenyl benzoate (TG100801): a topically administered therapeutic candidate in clinical trials for the treatment of age-related macular degeneration” (J Med Chem, 2008).
Values belong to the compound of their own block, whether it stands above or below them.

Tests used:
[1] = Stability at 120 degC after 1 hr; format: physicochemical; conditions: read-out: Stability
How it was run: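 Prodrugs at 0.5% in 0.5% HPMC/5% dextrose, pH 6.7, in closed vials, autoclaved at 120 °C for 1 h. After cooling, percent remaining was assessed by reverse-phase HPLC with diode-array and ELSD detection.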

[2] = Stability in Dutch-belted rabbit eye assessed as hydrolysis rate; format: ADME, tissue-based, Oryctolagus cuniculus
How it was run: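 Two Dutch-Belted rabbit eyeballs were homogenized in 1× RIPA buffer. Prodrug (from 1 mg/mL DMSO stock) was added to a final 5 µg/mL and kept at 37 °C, sampled at 0, 0.25, 1, 2 and 6 h. Controls were prodrug in RIPA buffer for 120 min at 37 °C. Supernatants were analyzed by LC/MS/MS for prodrug and released parent phenol.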

[3] = molecular target: Vascular endothelial growth factor receptor 2 (Homo sapiens, UniProt P35968); experiment: Inhibition of VEGFR2
Sequence of Vascular endothelial growth factor receptor 2 (P35968 whole entry): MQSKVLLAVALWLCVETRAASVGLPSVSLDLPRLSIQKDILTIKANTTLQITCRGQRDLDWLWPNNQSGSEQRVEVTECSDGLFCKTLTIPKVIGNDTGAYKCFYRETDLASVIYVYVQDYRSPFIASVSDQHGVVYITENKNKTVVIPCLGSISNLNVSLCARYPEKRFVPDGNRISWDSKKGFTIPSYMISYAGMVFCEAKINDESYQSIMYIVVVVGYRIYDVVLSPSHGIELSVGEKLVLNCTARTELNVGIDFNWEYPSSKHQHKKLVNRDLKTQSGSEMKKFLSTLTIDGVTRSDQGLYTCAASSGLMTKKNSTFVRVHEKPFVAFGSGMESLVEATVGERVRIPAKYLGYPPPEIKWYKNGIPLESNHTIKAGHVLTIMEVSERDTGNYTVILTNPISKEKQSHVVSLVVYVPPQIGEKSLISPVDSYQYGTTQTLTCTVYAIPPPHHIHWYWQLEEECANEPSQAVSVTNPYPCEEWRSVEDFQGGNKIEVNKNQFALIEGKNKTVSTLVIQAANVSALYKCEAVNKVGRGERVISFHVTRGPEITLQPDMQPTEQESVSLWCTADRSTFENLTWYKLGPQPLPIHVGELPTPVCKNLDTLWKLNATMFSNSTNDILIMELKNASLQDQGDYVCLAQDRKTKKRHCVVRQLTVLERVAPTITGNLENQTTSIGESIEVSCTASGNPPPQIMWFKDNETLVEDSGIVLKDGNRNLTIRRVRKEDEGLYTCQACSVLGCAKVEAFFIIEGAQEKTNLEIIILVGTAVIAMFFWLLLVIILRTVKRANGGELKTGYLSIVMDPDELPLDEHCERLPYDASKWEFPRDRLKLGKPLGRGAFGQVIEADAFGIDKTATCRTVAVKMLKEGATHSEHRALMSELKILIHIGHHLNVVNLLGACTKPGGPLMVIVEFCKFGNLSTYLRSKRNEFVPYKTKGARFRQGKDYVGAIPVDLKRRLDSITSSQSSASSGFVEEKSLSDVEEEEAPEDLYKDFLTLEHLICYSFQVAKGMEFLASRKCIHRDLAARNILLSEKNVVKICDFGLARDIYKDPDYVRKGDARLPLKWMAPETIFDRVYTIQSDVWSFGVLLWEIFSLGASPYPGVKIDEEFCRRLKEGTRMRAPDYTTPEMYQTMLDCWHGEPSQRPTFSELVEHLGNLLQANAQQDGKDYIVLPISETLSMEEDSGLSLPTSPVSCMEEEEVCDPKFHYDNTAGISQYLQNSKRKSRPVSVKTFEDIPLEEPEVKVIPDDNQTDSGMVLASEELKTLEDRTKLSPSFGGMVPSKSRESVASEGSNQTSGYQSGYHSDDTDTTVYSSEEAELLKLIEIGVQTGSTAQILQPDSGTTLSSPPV

[4] = Tmax in C57BL/6 mouse retina at 172 nM instilled per eye; format: ADME, organism-based; conditions: topical or ocular, 172 nM per eye
How it was run: (§1)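 Male C57BL/6 mice got one 10 µL eye drop of prodrug (100 µg, 172 nmol per eye). Composite sampling at 0.5, 1, 3, 7 and 24 h post-instillation. Cornea, retina and pooled sclera/choroid were collected, with plasma at euthanasia. Tissues were homogenized in RIPA and extracted with acetonitrile. Prodrug and parent were measured by LC/MS/MS against matrix standards; AUC by linear trapezoidal rule on means.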

[5] = tested on: Mus musculus; experiment: Reduction of bruch's membrane rupture in laser-induced choroidoal neovascularization in mouse administered topically at 1.83% w/v after 14 days relative to control; format: functional; set-up: scale not given: the % may be the effect or the level left
How it was run: (§2)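 Laser rupture of Bruch's membrane in female C57BL/6J mice aged 4–5 weeks, ketamine-anesthetized; only bubble-forming burns were counted. Eight mice/group got one 10 µL drop of vehicle, 0.61% or 1.83% w/v prodrug t.i.d., 4 h apart, with the fellow eye untreated; a fourth group had no treatment. On day 14, mice were perfused with fluorescein-dextran and CNV area was measured on choroidal flatmounts. Linear mixed model with Dunnett adjustment.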

[6] = tested on: Mus musculus; experiment: Reduction of bruch's membrane rupture in laser-induced choroidoal neovascularization in mouse administered topically at 0.61% w/v after 14 days relative to control; format: functional; set-up: scale not given: the % may be the effect or the level left; how it was run: as §2
[7] = species on record: Mus musculus; experiment: AUC (0 to 24 hrs) in C57BL/6 mouse cornea assessed as 4-chloro-3-{5-methyl-3-[4-(2-pyrrolidin-1-yl-ethoxy)phenylamino]benzo[1,2,4]triazin-7-yl}phenol at 172 nM instilled per eye; format: ADME, organism-based; set-up: time < 24 hr, dose 172 nM, route ophthalmic; conditions: in vivo, topical_or_ocular, 0.172 µM; how it was run: as §1
[8] = species on record: Mus musculus; experiment: Tmax in C57BL/6 mouse plasma assessed as 4-chloro-3-{5-methyl-3-[4-(2-pyrrolidin-1-yl-ethoxy)phenylamino]benzo[1,2,4]triazin-7-yl}phenol at 172 nM instilled per eye; format: ADME, organism-based; conditions: in vivo, topical_or_ocular, 0.172 µM; how it was run: as §1
[9] = species on record: Mus musculus; experiment: Tmax in C57BL/6 mouse retina assessed as 4-chloro-3-{5-methyl-3-[4-(2-pyrrolidin-1-yl-ethoxy)phenylamino]benzo[1,2,4]triazin-7-yl}phenol at 172 nM instilled per eye; format: ADME, organism-based; conditions: in vivo, topical_or_ocular, 0.172 µM; how it was run: as §1
[10] = species on record: Mus musculus; experiment: AUC (0 to 24 hrs) in C57BL/6 mouse retina assessed as 4-chloro-3-{5-methyl-3-[4-(2-pyrrolidin-1-yl-ethoxy)phenylamino]benzo[1,2,4]triazin-7-yl}phenol at 172 nM instilled per eye; format: ADME, organism-based; set-up: time < 24 hr, dose 172 nM, route ophthalmic; conditions: in vivo, topical_or_ocular, 0.172 µM; how it was run: as §1
[11] = species on record: Mus musculus; experiment: Cmax in C57BL/6 mouse choroid/sclera assessed as 4-chloro-3-{5-methyl-3-[4-(2-pyrrolidin-1-yl-ethoxy)phenylamino]benzo[1,2,4]triazin-7-yl}phenol at 172 nM instilled per eye; format: ADME, organism-based; set-up: dose 172 nM, route ophthalmic; conditions: in vivo, topical_or_ocular, 0.172 µM; how it was run: as §1
[12] = tested on: Mus musculus; experiment: Reduction of VEGF-induced retinal leak in BALB/c mouse administered topically at 210 nM q.d; format: functional; set-up: scale not given: the % may be the effect or the level left
[13] = Tmax in C57BL/6 mouse cornea at 172 nM instilled per eye; format: ADME, organism-based; conditions: topical or ocular, 172 nM per eye; how it was run: as §1
[14] = species on record: Mus musculus; experiment: Cmax in C57BL/6 mouse plasma assessed as 4-chloro-3-{5-methyl-3-[4-(2-pyrrolidin-1-yl-ethoxy)phenylamino]benzo[1,2,4]triazin-7-yl}phenol at 172 nM instilled per eye; format: ADME, organism-based; set-up: dose 172 nM, route ophthalmic; conditions: in vivo, topical_or_ocular, 0.172 µM; how it was run: as §1
[15] = AUC (0 to 24 hrs) in C57BL/6 mouse retina at 172 nM instilled per eye; format: ADME, organism-based; set-up: dose 172 nM, time < 24 hr, route ophthalmic; conditions: topical or ocular, 172 nM per eye; how it was run: as §1
[16] = Cmax in C57BL/6 mouse choroid/sclera at 172 nM instilled per eye; format: ADME, organism-based; set-up: dose 172 nM, route ophthalmic; conditions: topical or ocular, 172 nM per eye; how it was run: as §1
[17] = molecular target: Proto-oncogene tyrosine-protein kinase Src (Homo sapiens, UniProt P12931); experiment: Inhibition of Src
Sequence of Proto-oncogene tyrosine-protein kinase Src (P12931 2-536 limits assumed): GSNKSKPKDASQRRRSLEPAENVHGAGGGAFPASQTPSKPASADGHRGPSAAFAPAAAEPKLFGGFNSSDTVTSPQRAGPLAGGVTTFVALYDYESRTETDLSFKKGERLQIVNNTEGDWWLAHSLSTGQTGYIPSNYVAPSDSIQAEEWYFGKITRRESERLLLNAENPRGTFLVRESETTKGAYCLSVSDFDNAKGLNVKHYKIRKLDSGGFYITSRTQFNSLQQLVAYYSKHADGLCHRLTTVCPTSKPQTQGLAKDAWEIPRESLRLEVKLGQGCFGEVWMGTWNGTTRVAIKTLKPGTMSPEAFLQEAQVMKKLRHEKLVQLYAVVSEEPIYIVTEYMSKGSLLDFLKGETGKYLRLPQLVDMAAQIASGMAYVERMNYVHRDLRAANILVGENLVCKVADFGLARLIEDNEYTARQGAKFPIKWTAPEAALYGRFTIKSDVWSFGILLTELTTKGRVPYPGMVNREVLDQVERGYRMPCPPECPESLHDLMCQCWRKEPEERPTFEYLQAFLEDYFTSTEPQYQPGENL

[18] = species on record: Mus musculus; experiment: Cmax in C57BL/6 mouse cornea assessed as 4-chloro-3-{5-methyl-3-[4-(2-pyrrolidin-1-yl-ethoxy)phenylamino]benzo[1,2,4]triazin-7-yl}phenol at 172 nM instilled per eye; format: ADME, organism-based; set-up: dose 172 nM, route ophthalmic; conditions: in vivo, topical_or_ocular, 0.172 µM; how it was run: as §1
[19] = species on record: Mus musculus; experiment: Tmax in C57BL/6 mouse cornea assessed as 4-chloro-3-{5-methyl-3-[4-(2-pyrrolidin-1-yl-ethoxy)phenylamino]benzo[1,2,4]triazin-7-yl}phenol at 172 nM instilled per eye; format: ADME, organism-based; conditions: in vivo, topical_or_ocular, 0.172 µM; how it was run: as §1
[20] = species on record: Mus musculus; experiment: Tmax in C57BL/6 mouse choroid/sclera assessed as 4-chloro-3-{5-methyl-3-[4-(2-pyrrolidin-1-yl-ethoxy)phenylamino]benzo[1,2,4]triazin-7-yl}phenol at 172 nM instilled per eye; format: ADME, organism-based; conditions: in vivo, topical_or_ocular, 0.172 µM; how it was run: as §1
[21] = AUC (0 to 24 hrs) in C57BL/6 mouse choroid/sclera at 172 nM instilled per eye; format: ADME, organism-based; set-up: dose 172 nM, time < 24 hr, route ophthalmic; conditions: topical or ocular, 172 nM per eye; how it was run: as §1
[22] = molecular target: Tyrosine-protein kinase Yes (Homo sapiens, UniProt P07947); experiment: Inhibition of YES
Sequence of Tyrosine-protein kinase Yes (P07947 whole entry): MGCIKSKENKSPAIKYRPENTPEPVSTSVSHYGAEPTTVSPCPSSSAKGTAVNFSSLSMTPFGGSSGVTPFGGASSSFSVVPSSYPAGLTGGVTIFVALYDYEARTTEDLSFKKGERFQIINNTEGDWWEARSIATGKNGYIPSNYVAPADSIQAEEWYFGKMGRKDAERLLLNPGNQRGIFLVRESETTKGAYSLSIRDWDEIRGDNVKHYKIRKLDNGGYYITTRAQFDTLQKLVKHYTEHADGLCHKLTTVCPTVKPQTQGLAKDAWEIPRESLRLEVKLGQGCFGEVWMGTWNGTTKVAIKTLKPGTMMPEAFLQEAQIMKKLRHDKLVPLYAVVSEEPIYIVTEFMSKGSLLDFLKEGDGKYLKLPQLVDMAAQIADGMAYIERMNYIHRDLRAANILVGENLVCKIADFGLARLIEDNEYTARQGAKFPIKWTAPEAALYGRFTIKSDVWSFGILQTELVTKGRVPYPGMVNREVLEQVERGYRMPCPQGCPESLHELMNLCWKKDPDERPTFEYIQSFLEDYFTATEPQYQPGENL

[23] = Cmax in C57BL/6 mouse retina at 172 nM instilled per eye; format: ADME, organism-based; set-up: dose 172 nM, route ophthalmic; conditions: topical or ocular, 172 nM per eye; how it was run: as §1
[24] = Cmax in C57BL/6 mouse cornea at 172 nM instilled per eye; format: ADME, organism-based; set-up: dose 172 nM, route ophthalmic; conditions: topical or ocular, 172 nM per eye; how it was run: as §1
[25] = Tmax in C57BL/6 mouse choroid/sclera at 172 nM instilled per eye; format: ADME, organism-based; conditions: topical or ocular, 172 nM per eye; how it was run: as §1
[26] = Plasma concentration in C57BL/6 mouse after 24 hrs; format: ADME, organism-based
[27] = species on record: Mus musculus; experiment: Cmax in C57BL/6 mouse retina assessed as 4-chloro-3-{5-methyl-3-[4-(2-pyrrolidin-1-yl-ethoxy)phenylamino]benzo[1,2,4]triazin-7-yl}phenol at 172 nM instilled per eye; format: ADME, organism-based; set-up: dose 172 nM, route ophthalmic; conditions: in vivo, topical_or_ocular, 0.172 µM; how it was run: as §1
[28] = species on record: Mus musculus; experiment: AUC (0 to 24 hrs) in C57BL/6 mouse choroid/sclera assessed as 4-chloro-3-{5-methyl-3-[4-(2-pyrrolidin-1-yl-ethoxy)phenylamino]benzo[1,2,4]triazin-7-yl}phenol at 172 nM instilled per eye; format: ADME, organism-based; set-up: dose 172 nM, time < 24 hr, route ophthalmic; conditions: in vivo, topical_or_ocular, 0.172 µM; how it was run: as §1
[29] = AUC (0 to 24 hrs) in C57BL/6 mouse cornea at 172 nM instilled per eye; format: ADME, organism-based; set-up: time < 24 hr, dose 172 nM, route ophthalmic; conditions: topical or ocular, 172 nM per eye; how it was run: as §1

- remaining at 1 h [1]: < 20%
Compound: CC(=O)Oc1ccc(Cl)c(-c2cc(C)c3nc(Nc4ccc(OCCN5CCCC5)cc4)nnc3c2)c1

- Stability [2]: 1.1 ng/mL/h
- remaining at 1 h [1]: > 90%
Compound: Cc1cccc(C)c1C(=O)Oc1ccc(Cl)c(-c2cc(C)c3nc(Nc4ccc(OCCN5CCCC5)cc4)nnc3c2)c1

- Stability [2]: 172 ng/mL/h
- remaining at 1 h [1]: > 90%
Compound: Cc1cc(-c2cc(OC(=O)C(C)(C)C)ccc2Cl)cc2nnc(Nc3ccc(OCCN4CCCC4)cc3)nc12

- remaining at 1 h [1]: 50%
Compound: Cc1cc(-c2cc(OC(=O)c3cccnc3)ccc2Cl)cc2nnc(Nc3ccc(OCCN4CCCC4)cc3)nc12

- IC50 [3]: 1.8 nM
Compound: Cc1cc(-c2cc(O)ccc2Cl)cc2nnc(Nc3ccc(C(=O)N4CCNCC4)cc3)nc12

- IC50 [3]: 4.7 nM
Compound: Cc1cc(-c2cc(O)ccc2Cl)cc2nnc(Nc3ccc(S(=O)(=O)NCCN4CCCC4)cc3)nc12

Compound: Cc1cc(-c2cc(OP(=O)(O)O)ccc2Cl)cc2nnc(Nc3ccc(OCCN4CCCC4)cc3)nc12
- remaining at 1 h [1]: < 20%

- Tmax at 0.172 µM [4]: 24 h
- AUC [7]: 670000 ng·h/mL
- Tmax [8]: 24 h
- IC50 [3]: ≥ 10000 nM
- Stability [2]: 288 ng/mL/h
- Tmax [9]: 24 h
- AUC [10]: 35000 ng·h/mL
- Cmax [11]: 29 µM
- Tmax at 0.172 µM [13]: 24 h
- Cmax [14]: 0.005 µM
- AUC(0-t) at 24 h, 0.172 µM [15]: 63000 ng·h/mL
- Cmax at 0.172 µM [16]: 27 µM
- IC50 [17]: ≥ 10000 nM
- Cmax [18]: 33 µM
- Tmax [19]: 7 h
- Tmax [20]: 24 h
- AUC(0-t) at 24 h, 0.172 µM [21]: 430000 ng·h/mL
- remaining at 1 h [1]: > 90%
- IC50 [22]: ≥ 2500 nM
- Cmax at 0.172 µM [23]: 5.3 µM
- Cmax at 0.172 µM [24]: 3.7 µM
- Tmax at 0.172 µM [25]: 24 h
- concentration at 24 h [26]: < 1 ng/mL
- Cmax [27]: 2.4 µM
- AUC [28]: 540000 ng·h/mL
- AUC(0-t) at 24 h, 0.172 µM [29]: 55000 ng·h/mL
Compound: Cc1cc(-c2cc(OC(=O)c3ccccc3)ccc2Cl)cc2nnc(Nc3ccc(OCCN4CCCC4)cc3)nc12 [TG100-801]
- Activity [5]: 35%
- Activity [6]: 46%
- Activity [12]: 100%

- remaining at 1 h [1]: 50%
Compound: Cc1cc(-c2cc(OC(=O)C(C)C)ccc2Cl)cc2nnc(Nc3ccc(OCCN4CCCC4)cc3)nc12
